Experimental data of several laboratories.
Compare with care: the assays were run in different laboratories.
Cell line: A549
Read-out: cell growth or viability

Structure (SMILES)	technique	time	IC50 [µM]
CC(C)C[C@H](NC(=O)[C@H](CC(C)C)NC(=O)[C@H](CCCCN)NC(=O)[C@H](CCCCN)NC(=O)[C@H](Cc1ccccc1)NC(=O)[C@H](CC(C)C)NC(=O)[C@H](CCCCN)NC(=O)[C@H](CCCCN)NC(=O)[C@H](CC(C)C)NC(=O)[C@H](CC(C)C)NC(=O)[C@H](CCCCN)NC(=O)[C@@H](N)CCCNC(=N)N)C(=O)N[C@@H](CCCCN)C(N)=O	MTT	24 h	20
CC1=CC(=O)c2c(O)cccc2C1=O	MTT		13.6
CC[C@@]1(O)C(=O)OCc2c1cc1n(c2=O)Cc2cc3ccccc3nc2-1	SRB	48 h	0.06
N.N.[Cl][Pt][Cl]	MTT	48 h	5.55
N.N.[Cl][Pt][Cl]			1.2
CC(C)C[C@H](NC(=O)[C@H](CO)NC(=O)[C@H](CO)NC(=O)CNC(=O)[C@@H]1CCCN1C(=O)[C@H](Cc1ccc(O)cc1)NC(=O)[C@H](CC(C)C)NC(=O)[C@H](CO)NC(=O)[C@H](CS)NC(=O)[C@H](CC(C)C)NC(=O)[C@@H](N)CC(C)C)C(=O)O	MTT	72 h	> 100
C[C@H](NC(=O)[C@H](Cc1c[nH]cn1)NC(=O)[C@H](Cc1c[nH]c2ccccc12)NC(=O)[C@H](CCCCN)NC(=O)[C@H](Cc1c[nH]c2ccccc12)NC(=O)[C@H](Cc1c[nH]c2ccccc12)NC(=O)[C@H](CCCNC(=N)N)NC(=O)[C@H](Cc1c[nH]c2ccccc12)NC(=O)[C@H](Cc1c[nH]cn1)NC(=O)[C@@H](N)CCCNC(=N)N)C(=O)N[C@@H](CCCNC(=N)N)C(=O)N[C@@H](Cc1c[nH]c2ccccc12)C(=O)N[C@@H](Cc1c[nH]c2ccccc12)C(N)=O	MTT	24 h	49
[C-]#[O+].[C-]#[O+].[C-]#[O+].[C-]#[O+].[C-]#[O+].[C-]#[O+].[C-]#[O+].[C-]#[O+].[C-]#[O+].[C-]#[O+].[Mn].[Mn]	MTT	48 h	20.9
CC(C)C[C@H](NC(=O)[C@@H]1CCCN1C(=O)[C@H](Cc1ccc(O)cc1)NC(=O)[C@H](CCCCN)NC(=O)[C@H](CCCCN)NC(=O)[C@H](CS)NC(=O)[C@H](CC(C)C)NC(=O)[C@H](CCCCN)NC(=O)[C@H](CCCCN)NC(=O)[C@H](Cc1ccccc1)NC(=O)[C@H](CC(C)C)NC(=O)[C@H](CCCCN)NC(=O)[C@@H](N)CCCNC(=N)N)C(N)=O	MTT	24 h	258
CC(C)[C@@H]1NC(=O)[C@@H](CCCNC(=N)N)NC(=O)[C@H]([C@@H](C)O)NC(=O)[C@@H](CCCNC(=N)N)NC(=O)[C@H](Cc2ccccc2)NC(=O)[C@@H](Cc2ccccc2)NC1=O	ATP luminescence		61.7
N.N.O=C([O-])C1(C(=O)[O-])CCC1.[Pt+2]	MTT	48 h	197
N.N.[Cl][Pt][Cl]	MTT	72 h	50.8
COC(=O)c1cc(C(C)=NNc2nc(-c3ccc(S(=O)(=O)F)cc3)cs2)ccc1O	MTT	96 h	65
CC[C@H](C)[C@H](NC(=O)[C@H](CC(C)C)NC(=O)[C@H](CCCCN)NC(=O)[C@H](CCCCN)NC(=O)[C@H](CC(C)C)NC(=O)[C@H](CCCNC(=N)N)NC(=O)[C@H](CCCCN)NC(=O)[C@@H](N)CC(C)C)C(=O)N[C@@H](CCCCN)C(=O)N[C@@H](CCCCN)C(=O)N[C@@H](CC(C)C)C(=O)N[C@@H](CCCNC(=N)N)C(=O)N[C@@H](CCCCN)C(N)=O	MTT	24 h	100
CC(C)[C@@H]1NC(=O)[C@@H](CCCNC(=N)N)NC(=O)[C@H]([C@@H](C)O)NC(=O)[C@@H](CCN)NC(=O)[C@H](Cc2ccccc2)NC(=O)[C@@H](Cc2ccccc2)NC1=O	ATP luminescence		> 100
CC(C)C[C@H](NC(=O)[C@H](CCCCN)NC(=O)CN)C(=O)N[C@@H](C)C(=O)N[C@@H](CCCCN)C(=O)N[C@@H](CCCCN)C(=O)N[C@@H](CC(C)C)C(=O)N[C@@H](Cc1ccccc1)C(=O)N[C@@H](CCCCN)C(=O)N[C@@H](CCCCN)C(=O)N[C@@H](CC(C)C)C(=O)N[C@@H](CCCCN)C(=O)N[C@@H](Cc1ccc(O)cc1)C(N)=O	MTT	24 h	356
c1ccc([Se][Au]=[c]2n(C3CCCCC3)ccn2C2CCCCC2)cc1	crystal violet		0.9
CC(C)[C@H](NC(=O)[C@H](Cc1c[nH]cn1)NC(=O)[C@H](Cc1c[nH]c2ccccc12)NC(=O)[C@H](Cc1c[nH]cn1)NC(=O)[C@H](C)NC(=O)[C@H](CCCCN)NC(=O)[C@H](Cc1c[nH]c2ccccc12)NC(=O)[C@H](Cc1c[nH]c2ccccc12)NC(=O)[C@H](CCCNC(=N)N)NC(=O)[C@H](Cc1c[nH]c2ccccc12)NC(=O)[C@H](CCCNC(=N)N)NC(=O)[C@@H](N)CCCNC(=N)N)C(=O)N[C@@H](Cc1c[nH]c2ccccc12)C(N)=O	MTT	24 h	240
O=C1c2ccccc2-c2c3c(cc4ccnc1c24)OCO3	MTT	75 h	19.8
